One may read the pIC50 as −log10 of the IC50, conventionally taken in molar units.

The values below come from ChEMBL document CHEMBL1127698, “Matrix metalloproteinase inhibitors containing a (carboxyalkyl)amino zinc ligand: modification of the P1 and P2' residues” (J Med Chem, 1994).

For experiment [1], the target named is Matrix metalloproteinase-9 (Homo sapiens, UniProt P14780). The experiment can be described thus: Activity against human gelatinase (MMP-9). An outline of the steps: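 Human gelatinase at 1 nM in pH 7.6 Tris buffer (200 mM NaCl, 5 mM CaCl2, 20 μM ZnSO4, 0.05% Brij 35), with inhibitors at 3-fold dilutions from 10 000 to 0.057 nM. Ki came from % inhibition vs log concentration, with substrate far below Km.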
Chain of Matrix metalloproteinase-9 (P14780 whole entry): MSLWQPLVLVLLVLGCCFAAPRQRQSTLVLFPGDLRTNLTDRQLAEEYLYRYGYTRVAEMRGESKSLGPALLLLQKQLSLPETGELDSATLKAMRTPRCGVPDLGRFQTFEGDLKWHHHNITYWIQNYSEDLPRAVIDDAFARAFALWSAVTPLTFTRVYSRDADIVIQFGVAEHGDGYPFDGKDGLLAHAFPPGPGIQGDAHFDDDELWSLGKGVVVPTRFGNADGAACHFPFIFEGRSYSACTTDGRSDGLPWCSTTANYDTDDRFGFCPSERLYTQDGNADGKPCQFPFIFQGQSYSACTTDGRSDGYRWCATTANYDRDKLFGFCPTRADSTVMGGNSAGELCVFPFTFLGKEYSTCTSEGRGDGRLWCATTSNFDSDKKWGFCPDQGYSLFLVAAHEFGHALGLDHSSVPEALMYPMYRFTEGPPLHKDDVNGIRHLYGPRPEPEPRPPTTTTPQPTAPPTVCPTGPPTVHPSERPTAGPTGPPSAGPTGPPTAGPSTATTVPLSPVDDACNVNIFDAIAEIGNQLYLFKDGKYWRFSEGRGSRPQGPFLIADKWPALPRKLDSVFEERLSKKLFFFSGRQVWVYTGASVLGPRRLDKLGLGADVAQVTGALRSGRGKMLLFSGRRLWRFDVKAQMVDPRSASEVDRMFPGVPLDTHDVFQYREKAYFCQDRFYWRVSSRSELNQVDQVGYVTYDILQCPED

The target in experiment [2] is T1, Interstitial collagenase (Homo sapiens, UniProt P03956).
T1 sequence (P03956 whole entry): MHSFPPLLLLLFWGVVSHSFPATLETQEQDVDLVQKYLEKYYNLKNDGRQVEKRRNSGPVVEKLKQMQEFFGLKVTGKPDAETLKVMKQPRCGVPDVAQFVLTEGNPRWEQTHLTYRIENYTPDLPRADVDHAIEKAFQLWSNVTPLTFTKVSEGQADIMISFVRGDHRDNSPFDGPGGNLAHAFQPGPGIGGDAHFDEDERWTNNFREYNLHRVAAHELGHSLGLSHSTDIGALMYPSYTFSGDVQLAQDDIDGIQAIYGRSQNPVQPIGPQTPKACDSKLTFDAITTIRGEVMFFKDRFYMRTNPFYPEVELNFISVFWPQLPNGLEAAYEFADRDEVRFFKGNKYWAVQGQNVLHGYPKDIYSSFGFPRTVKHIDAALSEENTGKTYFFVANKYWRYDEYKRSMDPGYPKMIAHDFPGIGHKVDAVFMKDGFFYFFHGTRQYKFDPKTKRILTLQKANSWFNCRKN
The experiment can be described thus: Activity against human collagenase (MMP-1).

The target in experiment [3] is Stromelysin-1 (Homo sapiens, UniProt P08254). The experiment can be described thus: Activity against human stromelysin (MMP-3). An outline of the steps:
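Fluorogenic stromelysin assay: human enzyme 10 nM in pH 7.6 Tris buffer (200 mM NaCl, 5 mM CaCl2, 20 μM ZnSO4, 0.05% Brij 35). Inhibitors ran from 10 000 to 0.057 nM in 3-fold steps. Ki came from % inhibition vs log[inhibitor], with substrate far below Km.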

pIC50: −log10 of the molar value.

Chain of Stromelysin-1 (P08254 whole entry): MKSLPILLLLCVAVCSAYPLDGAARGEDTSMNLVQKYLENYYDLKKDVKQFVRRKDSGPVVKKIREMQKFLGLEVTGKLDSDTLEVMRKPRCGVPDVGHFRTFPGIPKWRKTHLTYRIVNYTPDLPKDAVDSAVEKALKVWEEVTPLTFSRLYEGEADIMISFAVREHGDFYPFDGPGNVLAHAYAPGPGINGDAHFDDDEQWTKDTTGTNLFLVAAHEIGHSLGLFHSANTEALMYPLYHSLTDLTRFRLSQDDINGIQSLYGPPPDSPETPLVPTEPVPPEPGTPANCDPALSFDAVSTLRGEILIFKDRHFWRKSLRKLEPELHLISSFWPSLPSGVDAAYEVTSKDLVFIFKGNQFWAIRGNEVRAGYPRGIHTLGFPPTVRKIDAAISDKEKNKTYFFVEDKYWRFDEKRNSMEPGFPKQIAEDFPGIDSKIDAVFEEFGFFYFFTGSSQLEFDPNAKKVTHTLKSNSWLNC

On to `CC(C)C[C@H](N[C@H](CCN1C(=O)c2cc3ccccc3cc2C1=O)C(=O)O)C(=O)N(C)Cc1ccccc1`, for which the pIC50 in experiment [1] was 7.24; in experiment [2] it was 7.43; in experiment [3], 5.94.
Regarding `CNC(=O)C(NC(=O)[C@H](CC(C)C)N[C@H](CCN1C(=O)c2cc3ccccc3cc2C1=O)C(=O)O)c1ccccc1` (stereo not given in full), the values for the pIC50 in experiment [1], in experiment [2] and in experiment [3] were 7.85, 7.72 and 6.20, respectively.
`CNC(=O)[C@H](Cc1ccccc1)NC(=O)[C@H](CC(C)C)N[C@H](CCN1C(=O)c2cc3ccc(OC)cc3cc2C1=O)C(=O)O`: in experiment [2], the pIC50 was 7.44.
With `CC(C)C[C@@H](N[C@H](CCN1C(=O)c2cc3ccccc3cc2C1=O)C(=O)O)C(=O)NC(C)c1ccccc1` (stereo not given in full), the pIC50 was 7.12 in experiment [1], 7.13 in experiment [2] and 5.33 in experiment [3].
Taken in the same sequence, the figures for `CC(C)C[C@H](N[C@H](CCN1C(=O)c2cc3ccccc3cc2C1=O)C(=O)O)C(=O)NCc1ccccc1` were 7.49, 7.06 and 5.82.
In the case of `CNC(=O)CNC(=O)[C@H](CC(C)C)N[C@H](CCN1C(=O)c2cc3ccccc3cc2C1=O)C(=O)O`, the pIC50 in experiment [1] is 6.91; in experiment [2], 6.43; in experiment [3], below 5.00.
Regarding `CNC(=O)[C@H](Cc1ccccc1)NC(=O)[C@H](CC(C)C)N[C@H](CCNC(=O)OCc1ccccc1)C(=O)O`, the pIC50 in experiment [1] was 6.24; in experiment [3] it was 5.45.
Taken in the same sequence, the figures for `CC(C)C[C@H](N[C@H](CCN1C(=O)c2cc3ccccc3cc2C1=O)C(=O)O)C(=O)Nc1ccccc1` were 7.00 and 4.90.
As to `CC(C)C[C@H](N[C@H](CCN1C(=O)c2cc3ccccc3cc2C1=O)C(=O)O)C(=O)NC1CCCc2ccccc21` (stereo not given in full), the results for the pIC50 in experiment [1], in experiment [2] and in experiment [3] were 7.12, 6.97 and 5.61, respectively.
For `CC(C)C[C@H](N[C@H](CCN1C(=O)c2cc3ccccc3cc2C1=O)C(=O)O)C(=O)N1CCN(C)CC1`, in that order: 7.15, 7.27 and 5.72.
With `CNC(=O)[C@H](Cc1ccccc1)NC(=O)[C@H](CC(C)C)N[C@H](CCN1C(=O)c2cccc3c(Br)ccc(c23)C1=O)C(=O)O`, the results for the pIC50 in experiment [1], in experiment [2] and in experiment [3] were 7.55, 6.72 and 6.47, respectively.
For `CNC(=O)[C@H](CCCN=C(N)N)NC(=O)[C@H](CC(C)C)N[C@H](CCN1C(=O)c2cc3ccccc3cc2C1=O)C(=O)O`, in that order: 7.57, 6.82 and 6.32.
For `CC(C)C[C@H](N[C@H](CCN1C(=O)c2cc3ccccc3cc2C1=O)C(=O)O)C(=O)N(C)C`, in that order: 7.09, 7.07 and below 5.00.
On to `CC(C)C[C@H](N[C@H](CCN1C(=O)c2cc3ccccc3cc2C1=O)C(=O)O)C(=O)N1CCCC1c1cccnc1` (stereo in doubt; 75), for which the pIC50 in experiment [1] was 7.74; in experiment [2], 7.36; in experiment [3] it was 6.02.
With `CC(C)C[C@H](N[C@H](CCN1C(=O)c2cc3ccccc3cc2C1=O)C(=O)O)C(=O)N1CCc2ccccc2C1`, the pIC50 in experiment [1] is 7.06; in experiment [2] it was 7.08; in experiment [3], 5.66.
Taken in the same sequence, the figures for `CC(C)C[C@H](N[C@H](CCN1C(=O)c2cc3ccccc3cc2C1=O)C(=O)O)C(=O)NCc1ccc(C(=O)O)cc1` were 7.13, 7.25 and 6.75.
Taken in the same sequence, the figures for `CNC(=O)[C@H](CC(C)C)N[C@H](CCN1C(=O)c2cc3ccccc3cc2C1=O)C(=O)O` were 6.15, 6.31 and below 5.00.
For `CC(C)C[C@H](N[C@H](CCN1C(=O)c2cc3ccccc3cc2C1=O)C(=O)O)C(=O)NC(C)c1ccccc1` (stereo not given in full), in that order: 7.92, 7.29 and 6.02.
